What was measured:
NCI-H322M = assay: Growth inhibition of human NCI-H322M cells; assay type: functional
[1] = Growth inhibition of human HCC2998 cells; assay type: functional; conditions: HCC 2998
HCT-116 = assay: Growth inhibition of human HCT116 cells; assay type: functional
[2] = Growth inhibition of human HCT15 cells; assay type: functional
SW-620 = assay: Growth inhibition of human SW620 cells; assay type: functional
SNB-19 = assay: Growth inhibition of human SNB19 cells; assay type: functional
SNB-75 = assay: Growth inhibition of human SNB75 cells; assay type: functional
MDA-MB-435 = assay: Growth inhibition of human MDA-MB-435 cells; assay type: functional
SK-MEL-28 = assay: Growth inhibition of human SK-MEL-28 cells; assay type: functional
[3] = Growth inhibition of human UACC62 cells; assay type: functional; conditions: UACC-62
IGROV-1 = assay: Growth inhibition of human IGROV1 cells; assay type: functional
[4] = Growth inhibition of human OVCAR5 cells; assay type: functional; conditions: OVCAR-5
[5] = Growth inhibition of human NCI-ADR-RES cells; assay type: functional
A498 = assay: Growth inhibition of human A498 cells; assay type: functional
CAKI-1 = assay: Growth inhibition of human CAKI-1 cells; assay type: functional
SN12C = assay: Growth inhibition of human SN12C cells; assay type: functional
TK-10 = assay: Growth inhibition of human TK10 cells; assay type: functional
[6] = Growth inhibition of human UO31 cells; assay type: functional; conditions: UO-31
DU-145 = assay: Growth inhibition of human DU145 cells; assay type: functional
MDA-MB-231 = assay: Growth inhibition of human MDA-MB-231 cells; assay type: functional
[7] = Growth inhibition of human Hs 578T cells; assay type: functional
[8] = Growth inhibition of human BT549 cells; assay type: functional
MDA-MB-468 = assay: Growth inhibition of human MDA-MB-468 cells; assay type: functional
[9] = molecular target: T1, Proteasome Macropain subunit MB1 (Homo sapiens) (UniProt P28074); assay: Inhibition of chymotrypsin-like activity of 20S proteasome in human erythrocytes using Suc-Leu-Leu-Val-Tyr-AMC as substrate at 20 uM by fluorescence assay relative to control
T1 sequence (whole entry): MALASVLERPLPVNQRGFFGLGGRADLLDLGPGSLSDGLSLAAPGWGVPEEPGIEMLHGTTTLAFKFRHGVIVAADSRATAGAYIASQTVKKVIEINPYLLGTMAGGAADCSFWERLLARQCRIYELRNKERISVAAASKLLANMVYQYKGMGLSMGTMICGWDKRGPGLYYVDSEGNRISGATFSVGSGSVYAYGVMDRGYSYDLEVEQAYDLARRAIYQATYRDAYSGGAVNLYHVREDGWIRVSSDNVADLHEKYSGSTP
Procedure, shortened: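 Single inhibitor concentration, equivalent DMSO as negative control. AMC fluorescence read at ex 380/em 460 nm; percent inhibition of ChT-L activity.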

[10] = molecular target: T2, Proteasome Macropain subunit MB1 (Homo sapiens, UniProt P28074); assay: Inhibition of chymotrypsin-like activity of 20S proteasome in human erythrocytes using Suc-Leu-Leu-Val-Tyr-AMC as substrate by fluorescence assay; conditions: read-out: Ki
T2 sequence (P28074 whole entry): T1 sequence (whole entry)

[11] = Cytotoxicity against human CNSC cells assessed as cell growth at 10 uM relative to control; assay type: functional; conditions: read-out: Activity
Procedure, shortened: (§1)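 Single-concentration screen against a panel of human cancer cell lines. Each value is the mean percent growth across the cell lines of that tumour subpanel.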

[12] = Cytotoxicity against human melanoma cells assessed as cell growth at 10 uM relative to control; assay type: functional; conditions: read-out: Activity; procedure, shortened: as §1
SR = assay: Growth inhibition of human SR cells; assay type: functional
A549 = assay: Growth inhibition of human A549/ATCC cells; assay type: functional
[13] = Growth inhibition of human HOP92 cells; assay type: functional
NCI-H226 = assay: Growth inhibition of human NCI-H226 cells; assay type: functional
[14] = read-out: LC50 (the source's name)

CC(C)C[C@H](NC(=O)CCn1ccc2ncccc2c1=O)B(O)O
GI50 (NCI-H322M): > 100 µM | TGI (NCI-H322M): > 100 µM | CC50 (NCI-H322M; [14]): > 100 µM | GI50 [1]: 13.6 µM | LC50 [1]: 90.2 µM | TGI [1]: 35 µM | GI50 (HCT-116): 3.3 µM | LC50 (HCT-116): 86.2 µM | TGI (HCT-116): 16.5 µM | GI50 ([2]; HCT-15): 21.3 µM | TGI ([2]; HCT-15): > 100 µM | CC50 ([2]; HCT-15, read-out: LC50 (the source's name)): > 100 µM | GI50 (SW-620): 4.62 µM | LC50 (SW-620): > 100 µM | TGI (SW-620): > 100 µM | GI50 (SNB-19): 41.2 µM | TGI (SNB-19): > 100 µM | CC50 (SNB-19; [14]): > 100 µM | GI50 (SNB-75): 13.3 µM | LC50 (SNB-75): > 100 µM | TGI (SNB-75): 44.9 µM | GI50 (MDA-MB-435): 2.41 µM | TGI (MDA-MB-435): 7.02 µM | CC50 (MDA-MB-435; [14]): 67.8 µM | GI50 (SK-MEL-28): 7.17 µM | TGI (SK-MEL-28): > 100 µM | CC50 (SK-MEL-28; [14]): > 100 µM | GI50 [3]: 5.55 µM | LC50 (concentration killing 50% of cells) [3]: > 100 µM | TGI [3]: 48.8 µM | GI50 (IGROV-1): 60.2 µM | LC50 (IGROV-1): > 100 µM | TGI (IGROV-1): > 100 µM | GI50 [4]: 17.1 µM | LC50 [4]: > 100 µM | TGI [4]: > 100 µM | GI50 [5]: > 100 µM | LC50 [5]: > 100 µM | TGI [5]: > 100 µM | GI50 (A498): 3.07 µM | LC50 (A498): > 100 µM | TGI (A498): 24.3 µM | GI50 (CAKI-1): 19.4 µM | TGI (CAKI-1): > 100 µM | CC50 (CAKI-1; [14]): > 100 µM | GI50 (SN12C): 18 µM | TGI (SN12C): > 100 µM | CC50 (SN12C; [14]): > 100 µM | GI50 (TK-10): 5.16 µM | LC50 (TK-10): > 100 µM | TGI (TK-10): 47.7 µM | GI50 [6]: 19.4 µM | LC50 [6]: > 100 µM | TGI [6]: > 100 µM | GI50 (DU-145): 32.7 µM | TGI (DU-145): > 100 µM | CC50 (DU-145; [14]): > 100 µM | GI50 (MDA-MB-231): 7.94 µM | TGI (MDA-MB-231): 32.5 µM | CC50 (MDA-MB-231; [14]): > 100 µM | GI50 [7]: 15.6 µM | TGI [7]: > 100 µM | CC50 [7, 14]: > 100 µM | GI50 ([8]; BT-549): 3.49 µM | TGI ([8]; BT-549): 12.5 µM | CC50 ([8]; BT-549, read-out: LC50 (the source's name)): > 100 µM | GI50 (MDA-MB-468): 2.04 µM | TGI (MDA-MB-468): 9.96 µM | CC50 (MDA-MB-468; [14]): > 100 µM | inhibition [9]: > 40% | Ki [10]: 0.057 µM | growth at 10 µM [11]: 82.9% | growth at 10 µM [12]: 60.4% | GI50 (SR): 3.18 µM | TGI (SR): > 100 µM | CC50 (SR; [14]): > 100 µM | GI50 (A549): 38 µM | TGI (A549): > 100 µM | CC50 (A549; [14]): > 100 µM | GI50 ([13]; HOP-92): 16.8 µM | TGI ([13]; HOP-92): 71.3 µM | CC50 ([13]; HOP-92, read-out: LC50 (the source's name)): > 100 µM | GI50 (NCI-H226): 2.68 µM | TGI (NCI-H226): 8.9 µM | CC50 (NCI-H226; [14]): 48 µM

Source: ChEMBL document CHEMBL3286129, “Optimization of peptidomimetic boronates bearing a P3 bicyclic scaffold as proteasome inhibitors” (Eur J Med Chem, 2014)
